Results taken from ChEMBL document CHEMBL4304739, “Discovery of 3-(Indol-5-yl)-indazole Derivatives as Novel Myeloid Differentiation Protein 2/Toll-like Receptor 4 Antagonists for Treatment of Acute Lung Injury” (J Med Chem, 2019).
Active and inactive are the calls of the source. No cut-off for these calls is given here.

Key:
Peritoneal macrophage = test: Cytotoxicity against ICR mouse peritoneal macrophages assessed as reduction in cell viability at 10 uM measured after 24 hrs by MTT assay; format: cell-based
Method in brief: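 Peritoneal macrophages from ICR mice, 2.0×10^4 cells/well in DMEM with 10% FBS. Cells exposed to compound for 24 h, then MTT (5 mg/ml in 0.9% NaCl) added for 4 h at 37 °C in 5% CO2. Absorbance read at 490 nm; final DMSO 0.1%.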

[1] = target: T1, Toll-like receptor 4/Ly96 (Mus musculus, UniProt Q9JHF9+Q9QUK6); test: Inhibition of MD2-TLR4 protein-protein interaction in ICR mouse peritoneal macrophages assessed as reduction in LPS-induced IL-6 production preincubated for 2 hrs followed by LPS-stimulation and measured after 22 hrs by ELISA
T1 sequence (Q9QUK6 whole entry): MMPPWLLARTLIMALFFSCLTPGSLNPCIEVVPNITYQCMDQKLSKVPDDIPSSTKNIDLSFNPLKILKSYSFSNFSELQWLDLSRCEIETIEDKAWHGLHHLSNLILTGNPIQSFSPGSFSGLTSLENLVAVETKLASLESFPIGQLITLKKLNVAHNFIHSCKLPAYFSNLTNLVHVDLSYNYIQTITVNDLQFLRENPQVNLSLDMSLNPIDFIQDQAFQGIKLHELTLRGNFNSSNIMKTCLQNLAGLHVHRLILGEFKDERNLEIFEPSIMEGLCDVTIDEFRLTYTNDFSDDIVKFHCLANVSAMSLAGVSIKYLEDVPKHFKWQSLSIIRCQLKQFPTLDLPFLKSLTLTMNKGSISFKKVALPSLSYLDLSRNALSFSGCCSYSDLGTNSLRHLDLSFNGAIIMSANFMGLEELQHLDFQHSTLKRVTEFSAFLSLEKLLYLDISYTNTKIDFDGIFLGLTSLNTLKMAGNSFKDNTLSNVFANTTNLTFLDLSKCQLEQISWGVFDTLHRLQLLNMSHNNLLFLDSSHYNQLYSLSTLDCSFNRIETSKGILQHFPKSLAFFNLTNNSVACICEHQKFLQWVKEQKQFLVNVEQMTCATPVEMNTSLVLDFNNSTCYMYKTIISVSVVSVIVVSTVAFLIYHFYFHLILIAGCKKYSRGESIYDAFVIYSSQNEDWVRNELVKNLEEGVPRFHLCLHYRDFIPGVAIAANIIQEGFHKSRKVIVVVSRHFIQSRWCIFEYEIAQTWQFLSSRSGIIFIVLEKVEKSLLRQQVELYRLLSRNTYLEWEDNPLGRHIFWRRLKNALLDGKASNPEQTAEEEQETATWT
T1 sequence (Q9JHF9 whole entry): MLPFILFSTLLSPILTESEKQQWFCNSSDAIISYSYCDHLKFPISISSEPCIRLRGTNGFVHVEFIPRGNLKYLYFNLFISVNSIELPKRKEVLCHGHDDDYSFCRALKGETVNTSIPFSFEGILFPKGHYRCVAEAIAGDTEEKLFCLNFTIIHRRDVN

[2] = target: T1, Toll-like receptor 4/Ly96; test: Inhibition of MD2-TLR4 protein-protein interaction in ICR mouse peritoneal macrophages assessed as reduction in LPS-induced TNFalpha production preincubated for 2 hrs followed by LPS-stimulation and measured after 22 hrs by ELISA
Mus musculus [3] = test: Antiinflammatory activity in LPS-induced C57BL/6 mouse model of acute lung injury assessed as reduction in lung injury score at 10 mg/kg, iv pretreated for 15 mins followed by LPS stimulation and measured after 6 hrs; format: functional, organism-based
Method in brief: (§1)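 Male C57BL/6 mice (18−22 g; n=8 per group). Compound in 0.1% CMC-Na given by tail vein injection 15 min before intraperitoneal LPS (20 mg/kg); controls received saline. Mice were sacrificed 6 h after LPS, and serum and lung tissue were collected.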

Mus musculus [4] = test: Antiinflammatory activity in LPS-induced C57BL/6 mouse model of acute lung injury assessed as reduction in F4/80 positive macrophage at 10 mg/kg, iv pretreated for 15 mins followed by LPS stimulation and measured after 6 hrs by ABC/hematoxylin staining-based immunohistochemistry analysis; format: functional, organism-based; method in brief: as §1

SMILES | Activity (Peritoneal macrophage) | also measured
O=C(CCCl)Nc1ccc2[nH]nc(-c3ccc4c(ccn4CCO)c3)c2c1 | Non-Toxic | IC50 [1]: 4.57 µM; IC50 [2]: 3.47 µM
CC(=O)Nc1ccc2[nH]nc(-c3ccc4c(ccn4CCO)c3)c2c1 | Non-Toxic | 
O=C(Nc1ccc2[nH]nc(-c3ccc4c(ccn4CCO)c3)c2c1)c1cccc(Cl)c1 | Non-Toxic | 
O=C(Nc1ccc2[nH]nc(-c3ccc4c(ccn4CCO)c3)c2c1)c1ccc(Cl)cc1 | Non-Toxic | 
Nc1ccc2[nH]nc(-c3ccc4c(ccn4CCO)c3)c2c1 | Non-Toxic | 
CCC(=O)Nc1ccc2[nH]nc(-c3ccc4c(ccn4CCO)c3)c2c1 | Non-Toxic | 
O=C(Nc1ccc2[nH]nc(-c3ccc4c(ccn4CCO)c3)c2c1)c1ccccn1 | Non-Toxic | 
O=[N+]([O-])c1ccc2[nH]nc(-c3ccc4c(ccn4CCO)c3)c2c1 | Non-Toxic | IC50 [1]: 0.84 µM; IC50 [2]: 6.99 µM
Cc1cccc(C(=O)Nc2ccc3[nH]nc(-c4ccc5c(ccn5CCO)c4)c3c2)n1 | Non-Toxic | 
O=C(/C=C/c1ccccc1)Nc1ccc2[nH]nc(-c3ccc4c(ccn4CCO)c3)c2c1 | Non-Toxic | 
O=C(Nc1ccc2[nH]nc(-c3ccc4c(ccn4CCO)c3)c2c1)c1c(Cl)cccc1Cl | Non-Toxic | IC50 [1]: 0.73 µM; IC50 [2]: 6.31 µM
Cc1cccc(C(=O)Nc2ccc3[nH]nc(-c4ccc5c(ccn5CCO)c4)c3c2)c1 | Non-Toxic | 
O=C(Nc1ccc2[nH]nc(-c3ccc4c(ccn4CCO)c3)c2c1)c1ccc(F)cc1 | Non-Toxic | 
O=C(Nc1ccc2c(c1)c(-c1ccc3[nH]ccc3c1)nn2Cc1ccccc1)c1c(Cl)cccc1Cl | Non-Toxic | 
CCCn1c(-c2c[nH]c3ncccc23)nc2ccc(N3CCN(C)CC3)nc21 |  | Activity (Mus musculus [3]): Active; Activity (Mus musculus [4]): Active
COc1cc(OC)cc(C(=O)Nc2ccc3[nH]nc(-c4ccc5c(ccn5CCO)c4)c3c2)c1 | Non-Toxic | 
